Tested on: E. coli BW25113 wild type growth inhibition, OD615
Experiment: wild-type E. coli BW25113 antibacterial activity – OD615, dose response (AID 638)
Summary of the method: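 Assay system: E. coli BW25113 wild type. Doses: compound concentration series. Timing: 20 h compound exposure, 37 °C. Technique: OD615 absorbance. Medium: LB broth containing kanamycin at 50 µg/mL. Benchmarks: chloramphenicol at 30 µM final as inhibition control. Measure: IC50 from 4-parameter logistic, bounds fixed 0–100%.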

| SMILES | IC50 |
| --- | --- |
| O=C(Nc1nnc(-c2ccccc2)o1)c1ccc(Cl)cc1 | 102 µM |
| CCSc1nnc(NC(=O)c2ccccn2)s1 | 92.8 µM |
| COc1cccc(C(=O)Nc2nnc(-c3cccs3)o2)c1 | 79.6 µM |
| O=c1ccsn1Cc1ccccc1 | 23.6 µM |
| C=CCNc1ncnc2c1[nH]c1ccc(C)cc12 | 35.4 µM |
| CCC(=O)N1CCN(c2cc3c(cc2F)c(=O)c(C(=O)O)cn3CC)CC1 | 3.16 µM |
| CN1CCN(c2c(F)cc3c(=O)c(C(=O)O)cn4c3c2SCC4)CC1 | 1.1 µM |
| CO[C@@]1(NC(=O)Cc2cccs2)C(=O)N2C(C(=O)O)=C(COC(N)=O)CS[C@@H]21 | 7.91 µM |
| CCCCOc1ccc(NC2=NC3(CCCCC3)N=C(N)N2)cc1 | 89 µM |
| COc1c(N2CCNC(C)C2)c(F)cc2c(=O)c(C(=O)O)cn(C3CC3)c12 (centres undefined) | < 0.195 µM |
| Cc1ccsc1C(=O)Nc1nnc(-c2ccco2)o1 | 60.3 µM |
| c1ccc(-c2cccc(-c3ccccn3)n2)nc1 | 66.8 µM |
| CC(=O)c1c(C)n([O-])c2ccccc2[n+]1=O | 19.5 µM |
| COc1cc(Cc2cnc(N)nc2N)cc(OC)c1OC | 0.688 µM |
| CCn1cc(C(=O)Nc2nncs2)c(=O)c2cc(F)c(N3CCN(C(=O)c4ccco4)CC3)cc21 | 75.6 µM |
| CCn1cc(C(=O)O)c(=O)c2cc(F)c(N3CCN(C(=O)Nc4ccccc4)CC3)cc21 | 2.28 µM |
| O=S1(=O)Nc2c(ccc3cccnc23)-c2ccccc21 | 26.8 µM |
| NC1C2CN(c3nc4c(cc3F)c(=O)c(C(=O)O)cn4-c3ccc(F)cc3F)CC12 (centres undefined) | < 0.195 µM |
| O=C(Nc1cccc(Cl)c1)Nc1nccs1 | 96.1 µM |
| Oc1c(CN2CCCCC2)cc(Br)c2cccnc12 | 61.3 µM |
| CCn1cc(C(=O)NCc2ccc3c(c2)OCO3)c(=O)c2cc(F)c(N3CCN(C)CC3)cc21 | 28.2 µM |
| CC(=O)OCC1=C(C(=O)O)N2C(=O)[C@@H](NC(=O)Cc3cccs3)[C@H]2SC1 | 10.6 µM |
| CN(C)[C@@H]1C(=O)C(C(N)=O)=C(O)[C@@]2(O)C(=O)C3=C(O)c4c(O)ccc(Cl)c4[C@@H](O)[C@H]3C[C@@H]12 | 0.609 µM |
| N#Cc1ccc(NC(=O)Nc2ccc(Cl)cc2)cc1 | 49.2 µM |
